Assays:
[1] = molecular target: P-gp (ABCB1) (Homo sapiens, UniProt P08183); experiment: Substrate activity at p-gp in human Caco2 cells assessed as ratio of apparent permeability across basolateral to apical over apical to basolateral side at 100 uM after 120 mins by UV-Vis spectroscopy; assay type: ADME, cell-based; settings: Caco-2
Summary of the method: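 Caco-2 monolayers cultured 21 days, with TEER checked before and after the experiment. Compounds at 100 μM in HBSS pH 7.4, applied apical or basolateral, 120 min at 37 °C after 30 min buffer preincubation. Acceptor concentration measured by UV–vis. Papp = [VA/(area×time)]×([drug]acceptor/[drug]initial), area 0.11 cm², 7200 s. Two independent experiments.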

[2] = molecular target: Multidrug resistance-associated protein 1 (Homo sapiens, UniProt P33527); experiment: Inhibition of MRP1 (unknown origin) expressed in MDCK cells assessed as decrease in calcein-AM transport at 10^-4 M after 30 mins by fluorescence assay; assay type: cell-based; settings: 0.5 h, 100 µM
Summary of the method: (§1)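 MDCK-MDR1 or MDCK-MRP1 cells (50,000/well) grown to confluence overnight. Compounds in medium preincubated 30 min at 37 °C, then calcein-AM (2.5 μM final, in PBS) added for 30 min. Three ice-cold PBS washes; fluorescence read at ex 485/em 535 nm. Increase over untreated basal fluorescence fitted against log[dose] for EC50. Mean of three independent experiments, duplicate samples.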

[3] = system: MDCK; experiment: Cytotoxicity against MDCK cells expressing MDR1 assessed as inhibition of cell proliferation at 0.1 uM after 48 hrs by MTT assay; assay type: ADME, cell-based, Canis lupus familiaris; settings: dog
Summary of the method: (§2)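 MTT growth assay. 30000 cells/well seeded on day 1; drugs added on day 2 over 0.1–100 μM, with solvent (ethanol, DMSO) controls. After 24 or 48 h, MTT 0.5 mg/mL for 3 h at 37 °C. Formazan dissolved in DMSO, absorbance read at 570 and 630 nm.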

[4] = system: MDCK; experiment: Cytotoxicity against MDCK cells expressing MDR1 assessed as inhibition of cell proliferation at 1 uM after 24 hrs by MTT assay; assay type: ADME, cell-based, Canis lupus familiaris; settings: dog; summary of the method: as §2
[5] = system: MCF7; experiment: Cytotoxicity against human MCF7 cells assessed as inhibition of cell proliferation at 0.1 uM after 24 hrs by MTT assay; assay type: cell-based; settings: mcf7, 24 h; summary of the method: as §2
[6] = molecular target: T1, Broad substrate specificity ATP-binding cassette transporter ABCG2 (Homo sapiens, UniProt Q9UNQ0); experiment: Inhibition of BCRP (unknown origin)
T1 sequence (Q9UNQ0 whole entry): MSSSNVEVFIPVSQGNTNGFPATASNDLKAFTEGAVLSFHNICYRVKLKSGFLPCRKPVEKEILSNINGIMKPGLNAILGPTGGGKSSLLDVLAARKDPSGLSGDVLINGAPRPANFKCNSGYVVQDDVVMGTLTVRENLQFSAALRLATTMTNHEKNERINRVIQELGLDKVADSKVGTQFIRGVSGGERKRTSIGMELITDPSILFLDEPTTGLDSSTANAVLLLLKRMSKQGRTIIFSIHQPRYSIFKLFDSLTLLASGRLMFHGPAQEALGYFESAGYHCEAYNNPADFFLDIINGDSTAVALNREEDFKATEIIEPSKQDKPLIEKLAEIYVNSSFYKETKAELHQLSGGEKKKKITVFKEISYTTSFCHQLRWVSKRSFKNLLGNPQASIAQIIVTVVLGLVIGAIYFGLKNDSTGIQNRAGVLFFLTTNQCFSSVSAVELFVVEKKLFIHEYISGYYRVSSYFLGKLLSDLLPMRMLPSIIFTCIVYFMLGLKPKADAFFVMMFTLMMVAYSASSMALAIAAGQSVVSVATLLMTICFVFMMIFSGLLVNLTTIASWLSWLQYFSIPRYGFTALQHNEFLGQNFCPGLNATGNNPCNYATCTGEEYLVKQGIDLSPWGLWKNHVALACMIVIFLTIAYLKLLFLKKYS

[7] = molecular target: T2, ATP-dependent translocase ABCB1 (Homo sapiens, UniProt P08183); experiment: Inhibition of MDR1 (unknown origin) expressed in MDCK cells assessed as decrease in calcein-AM transport after 30 mins by fluorescence assay; assay type: cell-based; summary of the method: as §1
[8] = molecular target: T2, ATP-dependent translocase ABCB1; experiment: Activation of MDR1 (unknown origin) ATPase activity expressed in MDCK cells assessed as decrease in ATP level after 2 hrs by ATPlite assay; assay type: cell-based
Summary of the method: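 MDCK-MDR1 cells seeded at 2x10⁴/well, grown overnight at 37 °C, 5% CO₂, then exposed to test compounds in complete medium at varying concentrations for 2 h. Cells lysed, luciferase substrate added, 10 min dark adaptation, luminescence read as cellular ATP level. Mean of three independent experiments, duplicate samples.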

Chain of Multidrug resistance-associated protein 1 (P33527 whole entry): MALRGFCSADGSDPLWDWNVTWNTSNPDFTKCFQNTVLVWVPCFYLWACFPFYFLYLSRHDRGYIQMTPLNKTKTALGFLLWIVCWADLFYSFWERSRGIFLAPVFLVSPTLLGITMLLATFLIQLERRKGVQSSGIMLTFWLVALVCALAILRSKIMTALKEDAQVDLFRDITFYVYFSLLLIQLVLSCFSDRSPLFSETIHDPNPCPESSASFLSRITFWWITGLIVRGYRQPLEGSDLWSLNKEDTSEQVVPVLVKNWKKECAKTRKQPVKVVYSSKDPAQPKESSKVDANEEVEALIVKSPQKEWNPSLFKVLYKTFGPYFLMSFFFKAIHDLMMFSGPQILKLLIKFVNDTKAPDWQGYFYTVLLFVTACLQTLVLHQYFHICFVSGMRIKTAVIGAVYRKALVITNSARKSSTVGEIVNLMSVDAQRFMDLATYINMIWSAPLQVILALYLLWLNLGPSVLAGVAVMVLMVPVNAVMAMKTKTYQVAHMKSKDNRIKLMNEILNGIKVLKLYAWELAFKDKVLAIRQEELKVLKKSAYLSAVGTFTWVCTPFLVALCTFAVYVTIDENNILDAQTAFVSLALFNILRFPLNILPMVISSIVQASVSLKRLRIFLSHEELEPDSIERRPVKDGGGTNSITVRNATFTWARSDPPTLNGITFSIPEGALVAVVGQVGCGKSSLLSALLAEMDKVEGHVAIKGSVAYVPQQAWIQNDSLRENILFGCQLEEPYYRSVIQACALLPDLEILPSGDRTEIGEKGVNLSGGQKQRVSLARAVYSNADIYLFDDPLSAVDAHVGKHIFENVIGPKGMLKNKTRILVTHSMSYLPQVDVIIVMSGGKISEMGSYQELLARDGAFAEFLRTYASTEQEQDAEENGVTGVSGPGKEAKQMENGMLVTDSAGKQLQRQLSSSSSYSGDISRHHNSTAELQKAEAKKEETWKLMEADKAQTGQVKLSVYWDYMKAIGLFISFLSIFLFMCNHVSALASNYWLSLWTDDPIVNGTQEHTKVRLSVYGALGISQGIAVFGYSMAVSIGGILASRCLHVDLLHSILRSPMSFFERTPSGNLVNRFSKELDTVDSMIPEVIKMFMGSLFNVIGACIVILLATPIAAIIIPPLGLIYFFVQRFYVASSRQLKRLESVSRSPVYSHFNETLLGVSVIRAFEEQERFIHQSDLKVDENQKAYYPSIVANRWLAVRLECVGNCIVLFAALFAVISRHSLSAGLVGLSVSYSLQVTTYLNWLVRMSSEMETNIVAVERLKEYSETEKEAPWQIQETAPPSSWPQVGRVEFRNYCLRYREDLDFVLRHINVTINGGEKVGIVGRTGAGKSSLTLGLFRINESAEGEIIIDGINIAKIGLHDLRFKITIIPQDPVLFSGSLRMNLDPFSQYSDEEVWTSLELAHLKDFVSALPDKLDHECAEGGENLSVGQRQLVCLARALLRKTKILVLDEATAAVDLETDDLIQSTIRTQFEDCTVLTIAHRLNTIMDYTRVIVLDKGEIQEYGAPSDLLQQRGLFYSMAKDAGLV
Chain of P-gp (ABCB1) (P08183 whole entry): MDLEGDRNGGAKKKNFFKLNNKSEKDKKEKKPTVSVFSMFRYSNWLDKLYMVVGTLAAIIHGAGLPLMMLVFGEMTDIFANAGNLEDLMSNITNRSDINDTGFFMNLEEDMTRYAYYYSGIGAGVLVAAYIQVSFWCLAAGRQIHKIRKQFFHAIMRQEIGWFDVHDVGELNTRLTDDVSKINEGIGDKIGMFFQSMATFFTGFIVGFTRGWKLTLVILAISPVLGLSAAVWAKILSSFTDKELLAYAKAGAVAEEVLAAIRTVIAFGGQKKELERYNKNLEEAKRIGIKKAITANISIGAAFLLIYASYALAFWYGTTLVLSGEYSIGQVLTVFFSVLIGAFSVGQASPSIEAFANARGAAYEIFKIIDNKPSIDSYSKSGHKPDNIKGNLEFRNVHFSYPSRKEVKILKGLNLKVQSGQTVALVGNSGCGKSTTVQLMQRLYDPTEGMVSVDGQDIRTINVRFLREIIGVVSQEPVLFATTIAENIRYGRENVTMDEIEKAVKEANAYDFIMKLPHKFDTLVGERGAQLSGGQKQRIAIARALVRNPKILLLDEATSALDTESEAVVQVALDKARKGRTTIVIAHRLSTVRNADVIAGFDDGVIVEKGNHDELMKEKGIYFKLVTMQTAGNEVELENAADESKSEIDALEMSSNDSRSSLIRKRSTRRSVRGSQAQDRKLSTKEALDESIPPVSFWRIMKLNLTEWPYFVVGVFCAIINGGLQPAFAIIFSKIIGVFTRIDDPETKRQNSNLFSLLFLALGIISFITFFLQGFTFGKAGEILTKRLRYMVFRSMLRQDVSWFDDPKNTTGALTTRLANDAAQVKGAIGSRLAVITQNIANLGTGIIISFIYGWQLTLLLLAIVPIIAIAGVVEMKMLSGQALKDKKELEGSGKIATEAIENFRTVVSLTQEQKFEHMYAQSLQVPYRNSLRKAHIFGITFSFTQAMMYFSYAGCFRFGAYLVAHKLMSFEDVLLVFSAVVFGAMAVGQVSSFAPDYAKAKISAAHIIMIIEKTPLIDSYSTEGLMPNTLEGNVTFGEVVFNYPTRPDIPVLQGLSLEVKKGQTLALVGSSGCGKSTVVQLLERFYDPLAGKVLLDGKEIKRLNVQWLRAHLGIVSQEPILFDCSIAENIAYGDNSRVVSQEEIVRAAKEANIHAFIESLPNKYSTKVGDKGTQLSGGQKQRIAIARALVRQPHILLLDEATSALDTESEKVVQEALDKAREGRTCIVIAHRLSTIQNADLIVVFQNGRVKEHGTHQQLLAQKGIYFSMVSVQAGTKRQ
T2 sequence (P08183 whole entry): as above

efflux ratio at 2 h, 100 µM [1]	inhibition (INH) [2]	EC50 [7]	Activity [8]	Structure (SMILES)	Activity [3]	Activity [4]	Activity [5]	EC50 [6]
4.9	Not Active	290 nM	Not Active	COc1cc2c(cc1OC)CN(Cc1ccc(-c3ccc(OCCOc4nonc4OCc4ccccc4)cc3)cc1)CC2	–	–	–	–
4	Not Active	350 nM	Not Active	COc1cc2c(cc1OC)CN(Cc1ccc(-c3ccc(OCCCOc4nonc4C)cc3)cc1)CC2	–	–	–	–
3	Not Active	290 nM	Not Active	COc1cc2c(cc1OC)CN(Cc1ccc(-c3ccc(OCCCCOc4nonc4OC)cc3)cc1)CC2	–	–	–	–
4.9	Not Active	1050 nM	Not Active	COc1cc2c(cc1OC)CN(Cc1ccc(-c3ccc(OCCCOc4nonc4C#N)cc3)cc1)CC2	–	–	–	–
2.5	Not Active	380 nM	Not Active	COc1cc2c(cc1OC)CN(Cc1ccc(-c3ccc(OCCCOc4nonc4S(=O)(=O)c4ccccc4)cc3)cc1)CC2	–	–	–	–
3.8	Not Active	1180 nM	Not Active	COc1cc2c(cc1OC)CN(Cc1ccc(-c3ccc(OCCCOc4nonc4Oc4ccccc4)cc3)cc1)CC2	–	–	–	–
4.7	Not Active	1200 nM	Not Active	COc1cc2c(cc1OC)CN(Cc1ccc(-c3ccc(OCCOc4nonc4C#N)cc3)cc1)CC2	–	–	–	–
4.7	Not Active	1170 nM	Not Active	COc1cc2c(cc1OC)CN(Cc1ccc(-c3ccc(OCCCOc4nonc4Sc4ccccc4)cc3)cc1)CC2	–	–	–	–
20	Not Active	3300 nM	Not Active	COc1cc2c(cc1OC)CN(Cc1ccc(-c3ccc(OCCCOc4nonc4-c4ccccc4)cc3)cc1)CC2	–	–	–	–

Structure (SMILES)	efflux ratio at 2 h, 100 µM [1]	inhibition (INH) [2]	EC50 [7]	Activity [8]	Activity [3]	Activity [4]	Activity [5]	EC50 [6]
COc1cc2c(cc1OC)CN(Cc1ccc(-c3ccc(OCCCOc4nonc4OCc4ccccc4)cc3)cc1)CC2	3	Not Active	0.97 nM	Not Active	Toxic	Non-Toxic	Toxic	> 100000 nM
COc1cc2c(cc1OC)CN(Cc1ccc(-c3ccc(OCCOc4nonc4[S+]([O-])c4ccccc4)cc3)cc1)CC2 (configuration not stated)	4.6	Not Active	0.9 nM	Not Active	Toxic	Non-Toxic	Toxic	> 100000 nM
COc1cc2c(cc1OC)CN(Cc1ccc(-c3ccc(OCCCOc4nonc4OC)cc3)cc1)CC2	3.2	Not Active	54 nM	Not Active	–	–	–	–
COc1cc2c(cc1OC)CN(Cc1ccc(-c3ccc(OCCCOc4nonc4[S+]([O-])c4ccccc4)cc3)cc1)CC2 (configuration not stated)	2.6	Not Active	1.3 nM	Not Active	Toxic	Non-Toxic	Toxic	> 100000 nM
COc1cc2c(cc1OC)CN(Cc1ccc(-c3ccc(OCCOc4nonc4OC)cc3)cc1)CC2	3.2	Not Active	0.6 nM	Active	Toxic	Non-Toxic	Toxic	> 100000 nM

— ChEMBL document CHEMBL4425124, “Structure-Activity Relationship Studies on Tetrahydroisoquinoline Derivatives: [4'-(6,7-Dimethoxy-3,4-dihydro-1H-isoquinolin-2-ylmethyl)biphenyl-4-ol] (MC70) Conjugated through Flexible Alkyl Chains with Furazan Moieties Gives Rise to Potent and Selective Ligands of P-glycoprotein” (J Med Chem, 2016)
